CXCR6 inh: CXCR6 receptor inhibitors, primary screen, cell-based, beta-arrestin, luminescence, CHO-K1 PathHunter, 1536-well; C-X-C chemokine receptor type 6 (Homo sapiens), O00574; inhibition, % at 20 µM; hit rate 0.36% among 360,000; AID 602244, 2012; in the data active = inhibition above about 34%, passing the limit was not always enough;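 note: antagonist mode with CXCL16 agonist at 10 nM final; 0% = 10 nM CXCL16 with DMSO and 100% = unstimulated wells without agonist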
CCR6 antag: CCR6 receptor antagonists, primary screen, cell-based, CHO-K1, luminescence, beta-arrestin, uHTS; CHO-K1 CCR6 PathHunter beta-arrestin, CCL20-stimulated; inhibition, % at 20 µM; hit rate 0.49% among 340,000; AID 493098, 2011;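 active = compounds whose inhibition of the agonist-driven luminescence signal at 20 µM reaches about 50%, limit read from the data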;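 note: cells stimulated with CCL20 at 14 nM final; plate controls were DMSO with CCL20 for no effect and DMSO without agonist for full effect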
Target sequence (P51684 whole entry, looked up): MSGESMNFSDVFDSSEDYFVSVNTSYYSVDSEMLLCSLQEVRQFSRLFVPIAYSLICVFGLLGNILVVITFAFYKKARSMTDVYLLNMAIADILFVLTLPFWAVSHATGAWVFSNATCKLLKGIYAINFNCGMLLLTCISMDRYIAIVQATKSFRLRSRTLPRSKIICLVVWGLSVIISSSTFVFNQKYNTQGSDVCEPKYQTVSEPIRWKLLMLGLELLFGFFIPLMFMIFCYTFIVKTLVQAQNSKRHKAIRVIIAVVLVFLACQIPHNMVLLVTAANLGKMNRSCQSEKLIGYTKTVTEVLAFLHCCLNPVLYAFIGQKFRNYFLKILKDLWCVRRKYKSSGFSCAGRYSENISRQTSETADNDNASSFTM
iPSC survival up: enhancers of single-cell hiPSC survival, primary screen, ATPlite luminescence; 100% = ROCK inhibitor wells, 0% = DMSO; survival enhancement, % at 20 µM; hit rate 0.044% among 360,000; in the data active = survival enhancement above about 18%;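 note: cells exposed to compounds for 16 hours before the ATP read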
APJ antag: antagonists of human apelin receptor APJ, primary screen, CHO-K1 cells, beta-arrestin complementation, luminescence. inhibition, % at 20 µM. hit rate 0.32% among 330,000;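 active = inhibition above about 40% at 20 µM, limit read from the data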;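 note: cells challenged with 10 nM apelin-13 agonist together with compound; plate controls were apelin-13 plus DMSO wells for no effect and DMSO wells lacking apelin-13 for full effect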
DAGLB inhibitor: DAGLB lipase inhibitors, primary screen, biochemical, fluorescence, HTS; hit rate 0.059% among 340,000; AID 504411, 2011; inhibition, % at 5.17 µM; HEK293T DAGLB membrane lysate, EnzChek fluorogenic substrate; Diacylglycerol lipase-beta (Homo sapiens), Q8NCG7; in the data active = inhibition above about 34%;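 note: 0% = enzyme with vehicle and 100% = wells lacking enzyme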
APJ ag: agonists of human apelin receptor APJ, primary screen, CHO-K1 cells, PathHunter beta-arrestin, luminescence; P35414; 0% DMSO wells, 100% apelin; activation, % at 20 µM; hit rate 0.11% among 330,000; AID 2520, 2010;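 active = activation more than six SD over the plate average, tested at 20 µM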;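 note: 0% = DMSO alone and 100% = apelin-13 at 10 nM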
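Incubation: overnight seeding, 90 min compound at 25 °C, 1 h detection; test system: PathHunter CHO-K1 APJ (AGTRL-1) beta-arrestin reporter cells; amount: 1000 cells/well; doses: one dose, 20 µM compound, 1% DMSO; measured by: beta-gal luminescence; measure: agonist-driven arrestin binding to APJ; benchmarks: negative DMSO alone, positive Apelin-13 at 10 nM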
The depositor's hits bear a star; . = no result shown. This is a sample that favours compounds with a hit; in the whole collection about 0.86% have one here.

SMILES	CXCR6 inh	CCR6 antag	iPSC survival up	APJ antag	DAGLB inhibitor	APJ ag
Cc1cccc(NC(=O)c2cc(S(=O)(=O)N3CCCC3)cn2C)c1	-10.5	3.5	-3.2	-1.8	-0.1	-2.4
Cc1nn(C(C)C(=O)c2cccc(Cl)c2)c(C)c1[N+](=O)[O-] (stereo not drawn)	3.3	4.1	1.2	-7.2	-0.8	-3.0
CCOc1cc(/C=C2\SC(=S)N(NC(=O)c3cccnc3)C2=O)ccc1O	37.3	42.8	-1.0	44.1*	.	-9.1
O=[N+]([O-])c1ccc(NNC(=S)Nc2ccc(F)cc2)cc1	25.4	68.0*	4.8	21.7	8.3	-0.4
CCOC(=O)COc1ccc(/C=C/[N+](=O)[O-])c(OCC(=O)OCC)c1	35.7	54.6*	-1.9	6.3	1.9	6.2
C=CCN1C(=O)/C(=C2/Sc3ccccc3N2CC)SC1=S	-12.2	-0.2	0.2	15.3	0.1	-2.8
Cc1ccc(C(=O)C(C)OC(=O)C2CCN(c3ccc(C(F)(F)F)cn3)CC2)cc1 (stereo not drawn)	-1.1	28.7	1.4	-3.7	-13.0	-4.9
CCCCSCCCNC(=O)Nc1ccc(CC)cc1	3.9	5.6	-0.4	-2.1	-27.9	1.4
CC(C)C1N(C(=O)N2CCOCC2)CCN1S(=O)(=O)c1ccccc1 (stereo not drawn)	5.5	9.0	-0.2	22.3	0.3	-0.9
CCCCC1C(=O)N(c2ccccc2)N(c2ccc(O)cc2)C1=O (stereo not drawn)	42.9*	57.5*	-3.1	22.4	0.7	-7.3
O=C(Cc1cccc2ccccc12)NC(=S)Nc1cccc(C(=O)O)c1	1.4	16.5	-1.1	18.0	4.4	1.2
CC(=O)CC1OC(=O)C(Br)=C1NCc1ccccc1 (stereo not drawn)	31.5	61.2*	-3.8	39.8	1.8	-5.1
COc1cccc(C(NC(C)=O)c2nc(-c3cccc(F)c3)cs2)c1 (stereo not drawn)	-3.9	.	-1.7	.	.	.
Cc1[nH]n(-c2ccccc2)c(=O)c1/C=N/N1C(=O)c2cccc3cccc(c23)C1=O	52.5*	73.5*	-1.9	18.1	2.9	-4.7
O=[N+]([O-])c1cc([N+](=O)[O-])c2nonc2c1Nc1ccc(O)cc1	27.6	51.5*	-0.6	6.9	1.6	-0.5
CCC(/C=C1\Sc2ccc(OC)cc2N1CC)=C\c1sc2ccc(OC)cc2[n+]1CCCS(=O)(=O)[O-]	11.0	76.9*	-2.2	17.9	3.9	-3.1
COc1ccc(CCN2CC(C(=O)N(C)Cc3cccnc3)CC2=O)cc1OC (stereo not drawn)	-2.1	3.8	0.9	5.3	0.4	-4.2
CCN(CC)c1ccc(/C=C2\C(=O)c3ccc(C(=O)O)cc3C2=O)cc1	49.2*	74.0*	-1.5	.	-107.9	.
O=C(CSC1=Nc2ccccc2C2=NC(c3ccccc3)C(=O)N12)NC1CCCCC1 (stereo not drawn)	29.7	42.9	-0.6	14.1	-0.8	-10.6
Cc1ccc(-c2csc(N3C(=N)SCC3=O)n2)cc1	.	39.2	.	12.2	.	-5.5
Cc1ccn2c(Nc3ccccc3)c(-c3ccccn3)nc2c1	28.8	26.0	-0.4	49.1*	1.5	-7.0
CCOc1cc(/C=C2\C(=O)ON=C2C)ccc1OCc1ccccc1	-33.0	-19.0	-1.2	-20.2	5.7	9.7*
Cc1[nH]n(-c2ccccc2)c(=O)c1C=Nc1cccc2cccnc12	53.9*	52.3*	0.3	94.2*	-3.9	-13.1
CCOc1c(OC(C)=O)ccc(/C=C2\N=C(SCC)SC2=O)c1[N+](=O)[O-]	20.2	38.9	-0.6	12.1	8.7	-4.2
CC(C)NC(=O)CN1CCN(C(c2cc3ccccc3o2)c2nnnn2C(C)(C)C)CC1 (stereo not drawn)	-8.0	.	0.5	.	.	.
CCNC(=O)N(C)C[C@H]1N[C@@](CC)(C(=O)OC)[C@H]2C(=O)N(Cc3ccccc3)C(=O)[C@@H]12	5.5	12.2	0.1	3.9	-0.7	-4.3
O=C1C=CC(=O)c2c(O)c(N3CCN(CCO)CC3)c(Cl)c(O)c21	66.4*	101.5*	1.5	.	4.0	.
O=C(O)CCCN1C(=O)/C(=C\c2ccc(-c3nc4ccccc4s3)o2)SC1=S	42.8*	24.0	2.5	10.6	1.3	-6.5
O=C1COc2ccc(-c3csc(=Nc4ccc(OC(F)F)cc4)n3CC3CCCO3)cc2N1 (stereo not drawn)	38.1	72.3*	0.7	26.1	0.0	-4.0

Screening results: PubChem BioAssay, several laboratories
